Converted amounts (≈) assume the structure as drawn. The source made the active and inactive calls. No cut-off for these calls is given here.
Legend:
[1] = Cytotoxicity against human Erythroid progenitor cells assessed as cell viability after 48 hrs by CellTiter-blue assay; assay type: cell-based
How it was run: (§1)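 Normal human erythroid progenitor cells, expanded from umbilical cord blood, plated at 25000 cells/well immediately before compound addition (added as a 5× predilution in culture medium). Viability by CellTiter-Blue fluorescence 48 h after addition, normalized to untreated cells set as 100%.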

[2] = Cytotoxicity against human Erythroid progenitor cells assessed as maximum safe concentration after 48 hrs by CellTiter-blue assay; assay type: cell-based; settings: read-out: Activity; how it was run: as §1
[3] = Induction of apoptosis in human Erythroid progenitor cells assessed as caspase 3/7 activation after 4 hrs by Caspase-Glo 3/7 assay
How it was run: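 Cord-blood-derived human erythroid progenitor cells plated at 25000 cells/well and exposed to compound prediluted in medium. Caspase 3/7 activation read by Caspase-Glo 3/7 luminescence 4 h after addition, normalized to untreated control cells set as 100%.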

Bacillus subtilis [4] = assay: Inhibition of Bacillus subtilis RNA polymerase using [alpha-32P]-UTP at 1 mM pretreated for 5 mins measured after 15 mins by electrophoresis analysis
How it was run: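 Reconstituted B. subtilis RNAP σA holoenzyme (6 nM) with supercoiled pLK7 template carrying the rrnB P1 promoter (4 ng/μL). Nucleotides: ATP/CTP/GTP 200 μM, UTP 10 μM plus 2 μM [α-³²P]-UTP. Compound at 1 mM; 5 min preincubation at 30 °C, started with RNAP, stopped after 15 min with formamide/EDTA.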

Escherichia coli [5] = assay: Antibacterial activity against Escherichia coli after 24 to 48 hrs by microdilution method; assay type: functional
How it was run: (§2)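 Incubation 24/48 h at 37 °C. MIC read as the lowest concentration inhibiting growth. MBC determined by transferring 10 μL from wells onto blood agar, taken as the lowest concentration with no visible growth.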

Pseudomonas aeruginosa = assay: Antibacterial activity against Pseudomonas aeruginosa after 24 to 48 hrs by microdilution method; assay type: functional; how it was run: as §2
Enterococcus faecalis [6] = assay: Antibacterial activity against Enterococcus faecalis CCM 4224 after 24 to 48 hrs by microdilution method; assay type: functional; how it was run: as §2
Bacillus subtilis [7] = assay: Antibacterial activity against Bacillus subtilis after 24 to 48 hrs by microdilution method; assay type: functional; how it was run: as §2
Streptococcus agalactiae = assay: Antibacterial activity against Streptococcus agalactiae after 24 to 48 hrs by microdilution method; assay type: functional; how it was run: as §2
Staphylococcus aureus [8] = assay: Antibacterial activity against methicillin-sensitive Staphylococcus aureus ATCC 29213; assay type: functional; how it was run: as §2
Staphylococcus aureus [9] = assay: Antibacterial activity against methicillin-resistant Staphylococcus aureus SR3637; assay type: functional
Enterococcus faecalis [10] = assay: Antibacterial activity against Enterococcus faecalis ATCC 29212; assay type: functional
Enterococcus faecalis [11] = assay: Antibacterial activity against vancomycin-resistant Enterococcus faecalis SR7914; assay type: functional
Enterococcus faecium [12] = assay: Antibacterial activity against Enterococcus faecium ATCC 19434; assay type: functional; how it was run: as §2
Enterococcus faecium [13] = assay: Antibacterial activity against vancomycin-resistant Enterococcus faecium SR7917; assay type: functional
Staphylococcus aureus [14] = assay: Antibacterial activity against methicillin-resistant Staphylococcus aureus 4591 after 24 to 48 hrs by microdilution method; assay type: functional
How it was run: (§3)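 Broth microdilution MIC on clinical isolates from Teaching Hospital Olomouc, stored at −80 °C. Compounds were serially diluted in brain heart infusion broth over 200–1.56 μg/mL (sometimes extended to 0.78 μg/mL), with an inoculum of 10⁵⁻⁶ CFU/ml per well. Plates were incubated at 37 °C and read at 24/48 h. MIC was taken as the lowest concentration inhibiting growth.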

Enterococcus faecium [15] = assay: Antibacterial activity against vancomycin-resistant Enterococcus faecium VanA419/ana after 24 to 48 hrs by microdilution method; assay type: functional; how it was run: as §3
[16] = tested on: Staphylococcus epidermidis; assay: Antibacterial activity against methicillin-resistant Staphylococcus epidermidis 8700/B after 24 to 48 hrs by microdilution method; assay type: functional; how it was run: as §3
Staphylococcus aureus [17] = assay: Antibacterial activity against Staphylococcus aureus CCM 4223 after 24 to 48 hrs by microdilution method; assay type: functional; how it was run: as §2
Escherichia coli [18] = assay: Antibacterial activity against permeabilized Escherichia coli DH5[alpha] assessed as log reduction of colony forming unit at 10 uM; assay type: functional, organism-based
How it was run: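 Competent (permeabilized) E. coli DH5α cells were mixed with 5 ng pUC18 (ampR) and serially diluted compound or buffer only. Steps: 30 min on ice, heat shock at 42 °C for 90 s, 5 min on ice, then LB without antibiotic for 1 h at 37 °C with shaking. Plated on LB agarose with ampicillin 100 μg/mL overnight at 37 °C. Colonies counted against the no-compound control.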

[19] = tested on: Staphylococcus haemolyticus; assay: Antibacterial activity against fluoroquinolone-resistant Staphylococcus haemolyticus 16568 after 24 to 48 hrs by microdilution method; assay type: functional; how it was run: as §3

SMILES	IC50 [1] [µg/mL]	MNTC at 48 h [2] [µg/mL]	Activity [3]	MIC (Escherichia coli [5]) [µg/mL]	MIC (Pseudomonas aeruginosa) [µg/mL]	MIC (Enterococcus faecalis [6]) [µg/mL]	MIC (Bacillus subtilis [7]) [µg/mL]	MIC (Streptococcus agalactiae) [µg/mL]	other results
CCCCCCCCCCCCCCCCOCCCOP(=O)(CCN1C[C@H](O)C[C@@H](O)C1)OC[C@H]1O[C@@H](n2ccc(=O)[nH]c2=O)[C@H](O)[C@@H]1O (some centres undefined)	53 (≈ 72.2 µM)	31.2	Non-toxic	> 200	> 200	200 (≈ 273 µM)	100 (≈ 136 µM)	6.25 (≈ 8.52 µM)	inhibition (Bacillus subtilis [4]): inactive
CC(C)C[C@@H](NC[C@@H](NC(=O)N[C@H](C(=O)O)C(C)C)[C@@H]1CCNC(=N)N1)C(=O)NCCCN[C@H](C(=O)O)[C@H](O[C@@H]1O[C@H](CN)[C@@H](O)[C@H]1O)[C@H]1O[C@@H](n2ccc(=O)[nH]c2=O)[C@H](O)[C@@H]1O	–	–	–	–	–	–	–	–	MIC (Staphylococcus aureus [8]): > 64 µg/mL; MIC (Staphylococcus aureus [9]): > 64 µg/mL; MIC (Enterococcus faecalis [10]): > 64 µg/mL; MIC (Enterococcus faecalis [11]): > 64 µg/mL; MIC (Enterococcus faecium [12]): > 64 µg/mL; MIC (Enterococcus faecium [13]): > 64 µg/mL
CCCCCCCCCCCCCCCCCCOP(=O)(CCN1C[C@@H](O)[C@H](O)C1)OC[C@H]1O[C@@H](n2ccc(=O)[nH]c2=O)[C@H](O)[C@@H]1O (some centres undefined)	36 (≈ 52.2 µM)	15.6	Non-toxic	> 200	> 200	6.25 (≈ 9.06 µM)	6.25 (≈ 9.06 µM)	3.13 (≈ 4.54 µM)	MIC (Staphylococcus aureus [14]): 200 µg/mL (≈ 290 µM); MIC (Enterococcus faecium [15]): 6.25 µg/mL (≈ 9.06 µM); MIC [16]: 6.25 µg/mL (≈ 9.06 µM); MIC (Staphylococcus aureus [17]): 12.5 µg/mL (≈ 18.1 µM)
CCCCCCCCCCCCCCCCOP(=O)(CCN1C[C@@H](O)[C@H](O)C1)OC[C@H]1O[C@@H](n2ccc(=O)[nH]c2=O)[C@H](O)[C@@H]1O (mixture of isomers)	–	–	–	–	–	–	–	–	Activity (Escherichia coli [18]): Active
CCCCCCCCCCCCCCCCOP(=O)(CCN1C[C@H](O)C[C@H]1CO)OC[C@H]1O[C@@H](n2ccc(=O)[nH]c2=O)[C@H](O)[C@@H]1O (some centres undefined)	116 (≈ 172 µM)	62.5	Non-toxic	> 200	> 200	6.25 (≈ 9.25 µM)	3.13 (≈ 4.63 µM)	3.13 (≈ 4.63 µM)	MIC (Enterococcus faecium [15]): 6.25 µg/mL (≈ 9.25 µM); MIC [16]: 6.25 µg/mL (≈ 9.25 µM); MIC (Staphylococcus aureus [17]): 100 µg/mL (≈ 148 µM)
CCCCCCCCCCCCCCC[C@H](NC[C@@H](NC(=O)N[C@H](C(=O)O)C(C)C)[C@@H]1CCNC(=N)N1)C(=O)NCCCN[C@H](C(=O)O)[C@H](O[C@@H]1O[C@H](CN)[C@@H](O)[C@H]1O)[C@H]1O[C@@H](n2ccc(=O)[nH]c2=O)[C@H](O)[C@@H]1O	–	–	–	–	–	–	–	–	MIC (Staphylococcus aureus [8]): 2 µg/mL (≈ 1.89 µM); MIC (Staphylococcus aureus [9]): 4 µg/mL (≈ 3.79 µM); MIC (Enterococcus faecalis [10]): 4 µg/mL (≈ 3.79 µM); MIC (Enterococcus faecalis [11]): 4 µg/mL (≈ 3.79 µM); MIC (Enterococcus faecium [12]): 4 µg/mL (≈ 3.79 µM); MIC (Enterococcus faecium [13]): 2 µg/mL (≈ 1.89 µM)
CCOP(=O)(CCN1C[C@@H](O)[C@H](O)C1)OC[C@H]1O[C@@H](n2ccc(=O)[nH]c2=O)[C@H](O)[C@@H]1O (some centres undefined)	–	–	Non-toxic	> 200	> 200	–	–	–	–
CC(C)(C)C(=O)SCCOP(=O)(CCN1C[C@@H](O)[C@H](O)C1)OC[C@H]1O[C@@H](n2ccc(=O)[nH]c2=O)[C@H](O)[C@@H]1O (some centres undefined)	> 1000	> 1000	Non-toxic	> 200	> 200	–	–	–	–
CN(C)[C@@H]1C(O)=C(C(N)=O)C(=O)[C@@]2(O)C(O)=C3C(=O)c4c(O)cccc4[C@@](C)(O)[C@H]3C[C@@H]12 [TETRACYCLINE]	–	–	–	–	–	–	2 (≈ 4.5 µM)	1 (≈ 2.25 µM)	–
CCCCCCCCCCCCCCC[C@@H](NC[C@@H](NC(=O)N[C@H](C(=O)O)C(C)C)[C@@H]1CCNC(=N)N1)C(=O)NCCCN[C@H](C(=O)O)[C@H](O[C@@H]1O[C@H](CN)[C@@H](O)[C@H]1O)[C@H]1O[C@@H](n2ccc(=O)[nH]c2=O)[C@H](O)[C@@H]1O	–	–	–	–	–	–	–	–	MIC (Staphylococcus aureus [8]): 2 µg/mL (≈ 1.89 µM); MIC (Staphylococcus aureus [9]): 4 µg/mL (≈ 3.79 µM); MIC (Enterococcus faecalis [10]): 2 µg/mL (≈ 1.89 µM); MIC (Enterococcus faecalis [11]): 4 µg/mL (≈ 3.79 µM); MIC (Enterococcus faecium [12]): 0.5 µg/mL (≈ 0.473 µM); MIC (Enterococcus faecium [13]): 0.25 µg/mL (≈ 0.237 µM)
CCCCCCCCCCCCCCOP(=O)(CCN1C[C@@H](O)[C@H](O)C1)OC[C@H]1O[C@@H](n2ccc(=O)[nH]c2=O)[C@H](O)[C@@H]1O (some centres undefined)	58 (≈ 91.5 µM)	31.2	Non-toxic	> 200	> 200	12.5 (≈ 19.7 µM)	6.25 (≈ 9.86 µM)	6.25 (≈ 9.86 µM)	MIC (Staphylococcus aureus [14]): 25 µg/mL (≈ 39.4 µM); MIC [19]: 12.5 µg/mL (≈ 19.7 µM); MIC (Enterococcus faecium [15]): 12.5 µg/mL (≈ 19.7 µM); MIC [16]: 12.5 µg/mL (≈ 19.7 µM); MIC (Staphylococcus aureus [17]): 12.5 µg/mL (≈ 19.7 µM)
